Experimental data taken from ChEMBL document CHEMBL1143889, “N-Phenyl and N-phenylalkyl-maleimides acting against Candida spp.: time-to-kill, stability, interaction with maleamic acids” (2008).
Values after ≈ are worked out from the molar mass of the structure shown. Active and inactive are the calls of the source. The calls are words filed in the database; no cut-off is given here.

What was measured:
Candida albicans [1] = experiment: Antifungal activity against Candida albicans ATCC 10231 pre-incubated for 5 days analysed after 24 hrs by CLSI M27-A2 method; assay type: functional
How it was run: (§1)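 Twofold maleimide dilutions (1000–0.98 µg/mL) in complete M27-A2 medium without inoculum were held at 37 °C, with one plate row filled on each of 7 consecutive days to give 0–7 days of pre-incubation. All wells were then inoculated with C. albicans ATCC 10231 at 1–5 × 10⁴ CFU/mL and incubated for 24 h at 37 °C. MIC was read per row, in duplicate.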

Candida albicans [2] = experiment: Antifungal activity against Candida albicans ATCC 10231 within 90 mins by time-to-kill study; assay type: functional, organism-based
How it was run: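 C. albicans ATCC 10231 (2–2.5 × 10⁴ CFU/mL) in 5 mL RPMI-1640 was exposed to 1× MFC of compound at 37 °C with agitation. 10 µL samples taken at 0, 30, 60, 90 and 120 min, and at 4, 8, 12 and 24 h, were plated on drug-free SDA and colonies counted after 24–48 h at 37 °C. Run in duplicate.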

Candida albicans [3] = experiment: Antifungal activity against Candida albicans ATCC 10231 pre-incubated for 2 days analysed after 24 hrs by CLSI M27-A2 method; assay type: functional; how it was run: as §1
Candida albicans [4] = experiment: Antifungal activity against Candida albicans ATCC 10231 preincubated for 7 days analysed after 24 hrs by CLSI M27-A2 method; assay type: functional; how it was run: as §1
Candida albicans [5] = experiment: Antifungal activity against Candida albicans ATCC 10231 pre-incubated for 6 days analysed after 24 hrs by CLSI M27-A2 method; assay type: functional; how it was run: as §1
Torulaspora delbrueckii = experiment: Antifungal activity against Candida coliculosa C 122-2000 after 48 hrs by CLSI M27-A2 method; assay type: functional
How it was run: (§2)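 Broth microdilution per CLSI M27-A2 in RPMI-1640, with twofold dilutions giving final 250–0.98 µg/mL. The inoculum was modified to 1–5 × 10⁴ CFU/mL instead of 1–5 × 10³, with ketoconazole and amphotericin B as positive controls. MIC was the lowest concentration giving total growth inhibition, read visually. Strains were grown on Sabouraud-chloramphenicol agar for 24 h at 37 °C.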

Candida albicans [6] = experiment: Antifungal activity against Candida albicans ATCC 10231 pre-incubated for 1 day analysed after 24 hrs by CLSI M27-A2 method; assay type: functional; how it was run: as §1
Candida albicans [7] = experiment: Antifungal activity against Candida albicans C 130-2000 after 48 hrs by CLSI M27-A2 method; assay type: functional; how it was run: as §2
Kluyveromyces marxianus = experiment: Antifungal activity against Candida kefyr C 123-2000 after 48 hrs by CLSI M27-A2 method; assay type: functional; how it was run: as §2
Nakaseomyces glabratus = experiment: Antifungal activity against Candida glabrata C 115-2000 after 48 hrs by CLSI M27-A2 method; assay type: functional; how it was run: as §2
Candida albicans [8] = experiment: Antifungal activity against Candida albicans ATCC 10231 after 48 hrs by CLSI M27-A2 method; assay type: functional; conditions: ATCC 10231, 48 h; how it was run: as §2
Candida albicans [9] = experiment: Antifungal activity against Candida albicans C 126-2000 after 48 hrs by CLSI M27-A2 method; assay type: functional; how it was run: as §2
Candida albicans [10] = experiment: Antifungal activity against Candida albicans C 127-2000 after 48 hrs by CLSI M27-A2 method; assay type: functional; how it was run: as §2
Candida albicans [11] = experiment: Antifungal activity against Candida albicans C 125-2000 after 48 hrs by CLSI M27-A2 method; assay type: functional; how it was run: as §2
Candida albicans [12] = experiment: Antifungal activity against Candida albicans C 129-2000 after 48 hrs by CLSI M27-A2 method; assay type: functional; how it was run: as §2
Candida albicans [13] = experiment: Antifungal activity against Candida albicans ATCC 10231 after 24 hrs by CLSI M27-A2 method; assay type: functional; conditions: ATCC 10231, 24 h; how it was run: as §2
Candida tropicalis = experiment: Antifungal activity against Candida tropicalis C 137-1997 after 48 hrs by CLSI M27-A2 method; assay type: functional; how it was run: as §2
Pichia kudriavzevii = experiment: Antifungal activity against Candida krusei C 117-2000 after 48 hrs by CLSI M27-A2 method; assay type: functional; how it was run: as §2
Clavispora lusitaniae = experiment: Antifungal activity against Candida lusitaniae C 131-2000 after 48 hrs by CLSI M27-A2 method; assay type: functional; how it was run: as §2
Candida albicans [14] = experiment: Antifungal activity against Candida albicans ATCC 10231 pre-incubated for 3 days analysed after 24 hrs by CLSI M27-A2 method; assay type: functional; how it was run: as §1
Candida albicans [15] = experiment: Antifungal activity against Candida albicans ATCC 10231 pre-incubated for 4 days analysed after 24 hrs by CLSI M27-A2 method; assay type: functional; how it was run: as §1
Candida parapsilosis = experiment: Antifungal activity against Candida parapsilosis C 124-2000 after 48 hrs by CLSI M27-A2 method; assay type: functional; conditions: Lodderomyces parapsilosis; how it was run: as §2
Candida albicans [16] = experiment: Antifungal activity against Candida albicans C 128-2000 after 48 hrs by CLSI M27-A2 method; assay type: functional; how it was run: as §2

Structure (SMILES)	MIC (Candida albicans [1]) [µg/mL]	Activity (Candida albicans [2])	MIC (Candida albicans [3]) [µg/mL]	MIC (Candida albicans [4]) [µg/mL]	MIC (Candida albicans [5]) [µg/mL]	MFC (Torulaspora delbrueckii) [µg/mL]	MIC (Torulaspora delbrueckii) [µg/mL]	MIC (Candida albicans [6]) [µg/mL]	MFC (Candida albicans [7]) [µg/mL]	MIC (Candida albicans [7]) [µg/mL]	MFC (Kluyveromyces marxianus) [µg/mL]	MIC (Kluyveromyces marxianus) [µg/mL]	MFC (Nakaseomyces glabratus) [µg/mL]	MIC (Nakaseomyces glabratus) [µg/mL]	MFC (Candida albicans [8]) [µg/mL]	MIC (Candida albicans [8]) [µg/mL]	MFC (Candida albicans [9]) [µg/mL]	MIC (Candida albicans [9]) [µg/mL]	MFC (Candida albicans [10]) [µg/mL]	MIC (Candida albicans [10]) [µg/mL]	other results
O=C1C=CC(=O)N1Cc1ccccc1	125 (≈ 668 µM)	Active	7.8 (≈ 41.7 µM)	500 (≈ 2670 µM)	250 (≈ 1340 µM)	7.81 (≈ 41.7 µM)	1.95 (≈ 10.4 µM)	3.9 (≈ 20.8 µM)	1.95 (≈ 10.4 µM)	0.97 (≈ 5.18 µM)	3.9 (≈ 20.8 µM)	3.9 (≈ 20.8 µM)	1.95 (≈ 10.4 µM)	1.95 (≈ 10.4 µM)	7.8 (≈ 41.7 µM)	3.9 (≈ 20.8 µM)	3.9 (≈ 20.8 µM)	0.97 (≈ 5.18 µM)	3.9 (≈ 20.8 µM)	1.95 (≈ 10.4 µM)	MFC (Candida albicans [11]): 1.95 µg/mL (≈ 10.4 µM); MIC (Candida albicans [11]): 0.97 µg/mL (≈ 5.18 µM); MFC (Candida albicans [12]): 3.9 µg/mL (≈ 20.8 µM); MIC (Candida albicans [12]): 1.95 µg/mL (≈ 10.4 µM); MIC (Candida albicans [13]): 3.9 µg/mL (≈ 20.8 µM); MFC (Candida tropicalis): 32.2 µg/mL (≈ 172 µM); MIC (Candida tropicalis): 15.8 µg/mL (≈ 84.1 µM); MFC (Pichia kudriavzevii): 3.9 µg/mL (≈ 20.8 µM); MIC (Pichia kudriavzevii): 3.9 µg/mL (≈ 20.8 µM); MFC (Clavispora lusitaniae): 3.9 µg/mL (≈ 20.8 µM); MIC (Clavispora lusitaniae): 1.95 µg/mL (≈ 10.4 µM); MIC (Candida albicans [14]): 7.8 µg/mL (≈ 41.7 µM); MIC (Candida albicans [15]): 15.8 µg/mL (≈ 84.1 µM); MFC (Candida parapsilosis): 3.9 µg/mL (≈ 20.8 µM); MIC (Candida parapsilosis): 1.95 µg/mL (≈ 10.4 µM); MFC (Candida albicans [16]): 3.9 µg/mL (≈ 20.8 µM); MIC (Candida albicans [16]): 1.95 µg/mL (≈ 10.4 µM)
O=C1C=CC(=O)N1CCCc1ccccc1	62.5 (≈ 290 µM)	Active	3.9 (≈ 18.1 µM)	1000 (≈ 4650 µM)	125 (≈ 581 µM)	32.2 (≈ 150 µM)	3.9 (≈ 18.1 µM)	3.9 (≈ 18.1 µM)	1.95 (≈ 9.06 µM)	0.97 (≈ 4.51 µM)	7.81 (≈ 36.3 µM)	15.8 (≈ 73.2 µM)	3.9 (≈ 18.1 µM)	1.95 (≈ 9.06 µM)	7.8 (≈ 36.2 µM)	3.9 (≈ 18.1 µM)	1.95 (≈ 9.06 µM)	0.97 (≈ 4.51 µM)	3.9 (≈ 18.1 µM)	1.95 (≈ 9.06 µM)	MFC (Candida albicans [11]): 1.95 µg/mL (≈ 9.06 µM); MIC (Candida albicans [11]): 0.97 µg/mL (≈ 4.51 µM); MFC (Candida albicans [12]): 3.9 µg/mL (≈ 18.1 µM); MIC (Candida albicans [12]): 1.95 µg/mL (≈ 9.06 µM); MIC (Candida albicans [13]): 3.9 µg/mL (≈ 18.1 µM); MFC (Candida tropicalis): 32.2 µg/mL (≈ 150 µM); MIC (Candida tropicalis): 15.8 µg/mL (≈ 73.2 µM); MFC (Pichia kudriavzevii): 7.8 µg/mL (≈ 36.2 µM); MIC (Pichia kudriavzevii): 3.9 µg/mL (≈ 18.1 µM); MFC (Clavispora lusitaniae): 7.8 µg/mL (≈ 36.2 µM); MIC (Clavispora lusitaniae): 1.95 µg/mL (≈ 9.06 µM); MIC (Candida albicans [14]): 15.8 µg/mL (≈ 73.2 µM); MIC (Candida albicans [15]): 15.8 µg/mL (≈ 73.2 µM); MFC (Candida parapsilosis): 3.9 µg/mL (≈ 18.1 µM); MIC (Candida parapsilosis): 3.9 µg/mL (≈ 18.1 µM); MFC (Candida albicans [16]): 7.81 µg/mL (≈ 36.3 µM); MIC (Candida albicans [16]): 3.9 µg/mL (≈ 18.1 µM)
O=C1C=CC(=O)N1CCc1ccccc1	125 (≈ 621 µM)	Active	7.8 (≈ 38.8 µM)	500 (≈ 2480 µM)	250 (≈ 1240 µM)	7.81 (≈ 38.8 µM)	1.95 (≈ 9.69 µM)	3.9 (≈ 19.4 µM)	1.95 (≈ 9.69 µM)	1.95 (≈ 9.69 µM)	3.9 (≈ 19.4 µM)	3.9 (≈ 19.4 µM)	3.9 (≈ 19.4 µM)	1.95 (≈ 9.69 µM)	7.8 (≈ 38.8 µM)	3.9 (≈ 19.4 µM)	7.81 (≈ 38.8 µM)	3.9 (≈ 19.4 µM)	3.9 (≈ 19.4 µM)	1.95 (≈ 9.69 µM)	MFC (Candida albicans [11]): 1.95 µg/mL (≈ 9.69 µM); MIC (Candida albicans [11]): 1.95 µg/mL (≈ 9.69 µM); MFC (Candida albicans [12]): 1.95 µg/mL (≈ 9.69 µM); MIC (Candida albicans [12]): 1.95 µg/mL (≈ 9.69 µM); MIC (Candida albicans [13]): 3.9 µg/mL (≈ 19.4 µM); MFC (Candida tropicalis): 32.2 µg/mL (≈ 160 µM); MIC (Candida tropicalis): 15.8 µg/mL (≈ 78.3 µM); MFC (Pichia kudriavzevii): 7.8 µg/mL (≈ 38.8 µM); MIC (Pichia kudriavzevii): 3.9 µg/mL (≈ 19.4 µM); MFC (Clavispora lusitaniae): 7.8 µg/mL (≈ 38.8 µM); MIC (Clavispora lusitaniae): 3.9 µg/mL (≈ 19.4 µM); MIC (Candida albicans [14]): 7.8 µg/mL (≈ 38.8 µM); MIC (Candida albicans [15]): 31.2 µg/mL (≈ 155 µM); MFC (Candida parapsilosis): 3.9 µg/mL (≈ 19.4 µM); MIC (Candida parapsilosis): 3.9 µg/mL (≈ 19.4 µM); MFC (Candida albicans [16]): 7.81 µg/mL (≈ 38.8 µM); MIC (Candida albicans [16]): 3.9 µg/mL (≈ 19.4 µM)
